{"source": "paper PMC4425413", "about": "(The Biochemical journal, 2015)", "key": {"HeLa cells": {"tested_on": "HeLa cells", "experiment": "STS-induced apoptosis", "assay_type": "cell-based", "conditions": "100 nM STS 20 h without the peptides", "how_it_was_run": "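HeLa cells in DMEM + 10% FBS, grown to 70%–80% confluence. Apoptosis induced with 100 nM staurosporine for 20 h; untreated cells as control. Early apoptosis scored by Annexin V–FITC staining, late apoptosis by TUNEL, as percentage of cells. Means + S.D. from three independent experiments.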"}, "[1]": {"tested_on": "selenite-induced cataracts in rats", "experiment": "Selenite cataract in rat pups", "assay_type": "in vivo, Sprague–Dawley rat", "conditions": "selenite alone compared with untreated controls"}}}
{"smiles": "CN[C@@H]1C[C@H]2O[C@@](C)([C@@H]1OC)n1c3ccccc3c3c4c(c5c6ccccc6n2c5c31)C(=O)NC4", "note": "[STS, staurosporine]", "values": [{"measurement": "early-stage apoptosis (% of the cells), inducer alone", "setting": "HeLa cells; Annexin V–FITC", "value": 14, "unit": "%"}, {"measurement": "late stage apoptosis (% of the cells), inducer alone", "setting": "HeLa cells; TUNEL", "value": 5, "unit": "%"}]}
{"smiles": "O=[Se]([O-])[O-].[Na+].[Na+]", "note": "[sodium selenite]", "values": [{"measurement": "total soluble lens proteins, selenite alone", "setting": "[1]; Fig 9B", "value": "reduction"}, {"measurement": "lens GSH content, selenite alone", "setting": "[1]; Fig 9C", "value": "reduction"}]}
